For one data set, the system named is HSV-2. As to conditions: read-out: EC50 HSV-2; cell-based antiviral activity; cited from earlier work.
Data set [1] deals with mutant of HSV-1 resistant to acyclovir (TK−). Nature of the data set: Replication inhibition of acyclovir-resistant HSV-1 mutant. As to conditions: Fig. 2C. The format is cell-based, herpes simplex virus-1.
The test system of data set [2] is HSV-1. As to conditions: read-out: EC50 HSV-1; cell-based antiviral activity; cited from earlier work.
Data set [3] has as its system HSV-1. Nature of the data set: HSV replication inhibition assay, HSV-1 in Vero cells. As to conditions: for EC50: read-out: HSV-1 EC50 (μM) ± SD; for Selectivity CC50/EC50: Vero CC50 / HSV-1 EC50. The format is cell-based, herpes simplex virus-1. The method, boiled down: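 Confluent Vero monolayers (24-well) got compound in PBS with 2% newborn calf serum and 2 mM L-glutamine, in duplicate, plus clinical-isolate virus at 2 × 10^4 PFU per well, for 1 h at 37 °C. Washed, then compound in DMEM for 24 h. Non-toxic wells (phase-contrast check) were titred by plaque assay (methanol, Giemsa). EC50 used serial dilutions in 96-well format, three-parameter fit, bottom zero.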

The nature of a further data set: Cytotoxicity assay. As to conditions: African green monkey, Vero cells. The format is cell-based. The method, boiled down:
(§1)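 Vero cells in 96-well plates in DMEM with 3% bovine growth serum and 3% newborn calf serum. Serial compound dilutions in medium with 1% DMSO were added 24 h after plating, in duplicate. After 24 or 48 h, MTS was added for 90 min and A490 read. CC50 came from a four-parameter variable-slope fit with bottom fixed at zero.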

The subject of another data set is Vero cells. The data set can be described thus: Cytotoxicity assay. The format is cell-based. As to conditions: read-out: Vero CC50 (μM) ± SD, 48 h, MTS, 2 to 4 independent runs. The method, boiled down: as §1

Each structure is given as a SMILES string. Read-outs that look alike come from different tables or passages of the source.

Consider `Nc1nc2c(ncn2COCCO)c(=O)[nH]1` [acyclovir], for which the EC50 in the data set with HSV-2 is 1400 nM; in the data set on HSV-1 [2] it was 170 nM. In data set [1], the “inhibition of ACV-resistant HSV-1” value was “inhibited only the wild-type virus”. The “inhibition of wild-type HSV-1” value in the data set on HSV-1 [3] (wild-type virus, Fig. 2C) was “inhibited only the wild-type virus”.

Compound `Cc1cc(O)c(=O)c(O)cc1C(=O)Nc1ccc2ccc3cccc4ccc1c2c34` [compound 63, 4,6-Dihydroxy-2-methyl-5-oxo-N-(pyren-1-yl)cyclohepta-1,3,6-triene-1-carboxamide] displayed a 50% cytotoxic concentration (CC50) at 48 h in “Cytotoxicity assay” of 74200 ± 8700 nM. Besides, the half-maximal effective concentration (EC50) with HSV-1 [3] (Human alphaherpesvirus 1, Vero) was 0.244 ± 0.097 µM.

Turning to `Cc1cc(O)c(=O)c(O)cc1C(=O)N1CCc2cc(C3CCCCC3)ccc2C1` [compound 64, 4-(6-Cyclohexyl-1,2,3,4-tetrahydroisoquinoline-2-carbonyl)-2,7-dihydroxy-5-methylcyclohepta-2,4,6-trien-1-one], the CC50 at 48 h in “Cytotoxicity assay” amounted to 75700 ± 5300 nM. In addition, the EC50 with HSV-1 [3] (Human alphaherpesvirus 1, Vero) was 0.072 ± 0.021 µM. The “Selectivity CC50/EC50” value in the data set with HSV-1 [3] (listed as C00065) came out at 1050.

`Cc1cc(O)c(=O)c(O)cc1C(=O)NCC1(c2ccc(C(C)C)cc2)CCCC1` [compound 65, Dihydroxy-N-((1-(4-isopropylphenyl)cyclopentyl)methyl)-2-methyl-5-oxocyclohepta-1,3,6-triene-1-carboxamide]: in the data set with Vero cells, the 50% cytotoxic concentration (CC50) was 92.5 ± 7.5 µM. For the same compound, the “Selectivity CC50/EC50” value with HSV-1 [3] is listed as 302. Further, in the data set with HSV-1 [3] (Vero cells, 3 to 4 independent runs), the EC50 amounted to 0.306 ± 0.016 µM.

For the compound `Cc1cc(O)c(=O)c(O)cc1C(=O)N1CCC2(CC1)C1CC3CC(C1)CC2C3` [compound 66, 2,7-Dihydroxy-4-methyl-5-(spiro[adamantane-2,4′-piperidine]-1′-carbonyl)cyclohepta-2,4,6-trien-1-one], the cytotoxic concentration (CC50) at 48 h in the data set “Cytotoxicity assay” was 23700 ± 3800 nM. In addition, the EC50 in the data set on HSV-1 [3] (Human alphaherpesvirus 1, Vero) was found to be 0.296 ± 0.054 µM.

The values are drawn from paper PMC10016935 (RSC Advances, 2023).
